In ChEMBL document CHEMBL1139095, “Butyl 2-(4-[1.1'-biphenyl]-4-yl-1H-imidazol-2-yl)ethylcarbamate, a potent sodium channel blocker for the treatment of neuropathic pain” (Bioorg Med Chem Lett, 2007):
Active and inactive are the calls of the source.

Assays:
[1] = Displacement of [3H]BTX from sodium channel in rat cerebral cortex synaptosomal membrane; assay type: tissue-based
SH-SY5Y = experiment: Cytoprotection against vetratridine-induced cytotoxicity in human SH-SY5Y cells; assay type: functional, cell-based
Method in brief: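 SH-SY5Y neuroblastoma cells were seeded 24 h ahead and pre-incubated 20 min with compound. They were then exposed 3 h to veratridine plus 1 mM ouabain, and the medium was swapped for 10% alamar blue for 18–24 h. Absorbance was read at 570/620. Percent cell injury was calculated from blank-corrected OD. IC50 (concentration halving injury) was extrapolated from dose–response graphs; triplicate means, two experiments.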

Rattus norvegicus [2] = experiment: Antihyperalgesic effect in carrageenan-induced rat hyperalgesia model at 10 mg/kg, ip; assay type: functional, organism-based; parameters: dose 10 mg/kg
Method in brief: (§1)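 Compound or vehicle was given ip 30 min before paw withdrawal threshold was measured to mechanical stimulus (Randall–Selitto). Carrageenan model: inflamed versus contralateral paw. CCI model: injured versus non-injured paw. Groups of n = 4–6 were compared with vehicle by two-sided Student/Dunnett test; mean ± SEM.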

Rattus norvegicus [3] = experiment: Antihyperalgesic effect in carrageenan-induced rat hyperalgesia model at 30 mg/kg, ip; assay type: functional, organism-based; parameters: dose 30 mg/kg; method in brief: as §1
Rattus norvegicus [4] = experiment: Protective activity against chronic constriction injury-induced rat neuropathic pain model at 30 mg/kg, ip; assay type: functional, organism-based; parameters: dose 30 mg/kg; method in brief: as §1

SMILES | IC50 [1] | IC50 (SH-SY5Y) | other results
COC(=O)NCCc1nc(-c2ccc(-c3ccccc3)cc2)c[nH]1 | 282 nM | – | –
CC(C)(C)OC(=O)NCc1nc(-c2ccc(-c3ccccc3)cc2)c[nH]1 | 144 nM | – | –
CCCCOC(=O)NCCc1nc(-c2ccc(N3CCCC3)cc2)c[nH]1 | 14 nM | 1120 nM | –
CCCCOC(=O)NCCc1nc(-c2ccc(Br)cc2)c[nH]1 | 210 nM | 900 nM | –
CC(C)COC(=O)NCCc1nc(-c2ccc(-c3ccccc3)cc2)c[nH]1 | 26 nM | 610 nM | –
CCOC(=O)NCCc1nc(-c2ccc(-c3ccccc3)cc2)c[nH]1 | 71 nM | – | –
CCCCOC(=O)NCCc1nc(-c2ccc(C(F)(F)F)cc2)c[nH]1 | 453 nM | – | –
CC(C)(C)OC(=O)NCCCc1nc(-c2ccc(-c3ccccc3)cc2)c[nH]1 | 184 nM | – | –
CCCCOC(=O)NCCc1nc(-c2ccc(C3CCCCC3)cc2)c[nH]1 | 7 nM | – | –

The remaining compounds from weak to strong by IC50 [1], led by results:

IC50 [1] | SMILES | IC50 (SH-SY5Y) | other results
1000 nM | CCCCOC(=O)NCCc1nc(-c2ccc(F)cc2)c[nH]1 | – | –
372 nM | CC(C)(C)COC(=O)NCCc1nc(-c2ccc(-c3ccccc3)cc2)c[nH]1 | – | –
96 nM | CCCCOC(=O)NCCc1nc(-c2ccc(CC)cc2)c[nH]1 | 3220 nM | –
86 nM | CCCOC(=O)NCCc1nc(-c2ccc(-c3ccccc3)cc2)c[nH]1 | – | –
64 nM | CC(C)(C)OC(=O)NCCc1nc(-c2ccc(-c3ccccc3)cc2)c[nH]1 | – | –
62 nM | CCCCOC(=O)NCCc1nc(-c2ccc(CCC)cc2)c[nH]1 | 3990 nM | –
52 nM | O=C(NCCc1nc(-c2ccc(-c3ccccc3)cc2)c[nH]1)OC1CCCC1 | 870 nM | –
41 nM | CCCCOC(=O)NCCc1nc(-c2ccc(CC(C)C)cc2)c[nH]1 | 750 nM | –
32 nM | CCCCOC(=O)NCCc1nc(-c2ccc(-c3ccccc3)cc2)c[nH]1 | 230 nM | Activity (Rattus norvegicus [2]): Active; Activity (Rattus norvegicus [3]): Active; Activity (Rattus norvegicus [4]): Active
26 nM | O=C(NCCc1nc(-c2ccc(-c3ccccc3)cc2)c[nH]1)OC1CCCCC1 | 650 nM | –
21 nM | O=C(NCCc1nc(-c2ccc(-c3ccccc3)cc2)c[nH]1)OCC1CCCCC1 | 700 nM | –
15 nM | CCCCCCOC(=O)NCCc1nc(-c2ccc(-c3ccccc3)cc2)c[nH]1 | 670 nM | –
